Source: ChEMBL document CHEMBL2177002, “Antifungal spectrum, in vivo efficacy, and structure-activity relationship of ilicicolin h” (ACS Med Chem Lett, 2012)
In brackets after ≈: the same amount, converted by molar mass. Activity calls are given as the source filed them. No cut-off for these calls is given here.

Legend:
Candida albicans [1] = assay: Antifungal activity against Candida albicans MY 1055 assessed as inhibition of whole cell oxygen consumption at 0.003 ug/mL after 15 mins; format: functional; conditions: MY 1055, 0.25 h
Candida albicans [2] = assay: Ratio of MIC for Candida albicans 8 harboring cytochrome b G37S mutant to MIC for wild type Candida albicans; format: functional
Candida albicans [3] = assay: Antifungal activity against Candida albicans MY 1055 infected in DBA/2 mouse assessed as reduction in kidney fungal burden administered as iv tid after 24 hrs; format: functional; conditions: MY 1055, Kidney
In short: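 Abbreviated 24 h version of the disseminated C. albicans kidney-burden model in mice. Dosing intravenous, thrice daily, at total doses of 50 or 25 mg/kg/day. Kidney burden compared with controls by Excel t test (p < 0.05). ED90 expressed as mg/kg/day.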

[4] = Inhibition of Saccharomyces cerevisiae MY 2141 electron transport protein complex 2/3 using succinate as substrate assessed as decrease in oxygen consumption measured for 3 mins
[5] = Oral bioavailability in mouse; format: ADME, organism-based; conditions: in vivo
Nakaseomyces glabratus = assay: Antifungal activity against Candida glabrata MY 1381 after 24 hrs by NCCLS broth microdilution method; format: functional; conditions: MY 1381, 24 h
Candida albicans [6] = assay: Antifungal activity against Candida albicans MY 1055 infected in DBA/2 mouse assessed as reduction in kidney fungal burden administered as ip tid; format: functional; conditions: MY 1055, Kidney
Candida albicans [7] = assay: Ratio of MIC for Candida albicans 15 harboring cytochrome b G37S mutant to MIC for wild type Candida albicans; format: functional
Candida parapsilosis = assay: Antifungal activity against Candida parapsilosis ATCC 22019 after 24 hrs by NCCLS broth microdilution method; format: functional; conditions: Lodderomyces parapsilosis, ATCC 22019, 24 h
Candida albicans [8] = assay: Ratio of MIC for Candida albicans 13 harboring cytochrome b G37C mutant to MIC for wild type Candida albicans; format: functional
[9] = Half life in mouse; format: ADME, organism-based; conditions: in vivo
Candida albicans [10] = assay: Antifungal activity against fluconazole-resistant Candida albicans MY 2301 after 24 hrs by NCCLS broth microdilution method; format: functional; conditions: MY 2301, 24 h
[11] = Inhibition of ubiquinol:cytochrome c reductase in presence of 50% mouse plasma; format: cell-free
In short: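 Cytochrome c reductase assay run with mouse plasma added at increasing percentages, up to 50%, to gauge the effect of plasma protein binding on inhibition.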

Candida albicans [12] = assay: Ratio of MIC for Candida albicans 16 harboring cytochrome b Q22E mutant to MIC for wild type Candida albicans; format: functional
Candida albicans [13] = assay: Ratio of MIC for Candida albicans 12 harboring cytochrome b Q22E mutant to MIC for wild type Candida albicans; format: functional
[14] = Inhibition of Saccharomyces cerevisiae MY 2141 cytochrome b-c1 complex Qn site in ubiquinol:Cytochrome c reductase
Candida albicans [15] = assay: Antifungal activity against Candida albicans MY 1055 in glycerol-based medium after 24 hrs by NCCLS broth microdilution method; format: functional; conditions: MY 1055, 24 h
[16] = Inhibition of Saccharomyces cerevisiae MY 2141 electron transport protein complex 1/3 using ethanol as substrate assessed as decrease in oxygen consumption measured for 3 mins
[17] = Inhibition of bovine ubiquinol-cytochrome c reductase after 2 mins by stopped flow rapid scanning spectroscopy; design: species or system Bos taurus
Candida albicans [18] = assay: Ratio of MIC for Candida albicans 3 harboring cytochrome b G37D mutant to MIC for wild type Candida albicans; format: functional

C/C=C/[C@@H]1[C@H]2C[C@@H](C)CC[C@@H]2C(C)=C[C@H]1C(=O)c1c(O)c(-c2ccc(O)cc2)c[nH]c1=O [ILICICOLIN H]
inhibition at 0.003 µg/mL (Candida albicans [1]): 100% | Ratio (Candida albicans [2]): 250 | ED90 (Candida albicans [3]): 22.3 mg/kg/day | IC50 [4]: 1 µg/mL (≈ 2.31 µM) | bioavailability [5]: 72% | MIC (Nakaseomyces glabratus): 0.01 µg/mL (≈ 0.0231 µM) | ED90 (Candida albicans [6]): 0.01 mg/kg | Ratio (Candida albicans [7]): 250 | MIC (Candida parapsilosis): 0.01 µg/mL (≈ 0.0231 µM) | Ratio (Candida albicans [8]): 250 | half-life [9]: 2.5 h | MIC (Candida albicans [10]): 0.04 µg/mL (≈ 0.0923 µM) | inhibition [11]: inactive | Ratio (Candida albicans [12]): 250 | Ratio (Candida albicans [13]): 250 | IC50 [14]: 0.003 µM | MIC (Candida albicans [15]): 0.025 µg/mL (≈ 0.0577 µM) | IC50 [16]: 0.008 µg/mL (≈ 0.0185 µM) | IC50 [17]: 0.2 µM | Ratio (Candida albicans [18]): 250
